Experimental data from ChEMBL document CHEMBL1144914, “Bisintercalating threading diacridines: relationships between DNA binding, cytotoxicity, and cell cycle arrest” (J Med Chem, 2003).
Numbered stars: 1 amine (or outer) side, 2 acyl side, 3 side chain; on linkers, the order of the positions; unused ones are H or OH. Bridge positions count the residues as written; N and C are the ends. Square brackets hold non-standard residues; d marks the D form. Peptide text beside a SMILES is read from it. I, II: the chains in the order shown. Actinocin(1to9) = Cc1c2oc3c(C)ccc(C(=O)[*:2])c3nc-2c(C(=O)[*:1])c(N)c1=O; NMeV = CN[C@H](C(=O)O)C(C)C; Sar = CNCC(=O)O

Assays:
CCRF-CEM = assay: Cytotoxicity in human leukemic CCRF-CEM cells.; format: functional, cell-based
How it was run: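 CCRF-CEM cells in RPMI 1640 with 10% FBS, 2 mM glutamine and pen/strep at 37 °C, 5% CO2, seeded at 1 × 10^5 cells/mL. Agent from 1 mM water stock, diluted in PBS over a concentration range, 72 h exposure. Cells counted by Coulter Counter. Duplicate wells, each curve repeated at least three times. IC50 is 50% growth inhibition versus medium control, from a sigmoidal fit.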

Nucleic Acid [1] = assay: Dissociation time constant (Tau 1) for dissociation of compound and calf thymus DNA complex; format: nucleic-acid assay; conditions: Bos taurus
How it was run: (§1)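 Sonicated calf thymus DNA–ligand complex equilibrated 1 h at room temperature in 0.1 SHE buffer (HEPES, EDTA, 0.1 M NaCl, pH 7.0), then rapidly mixed with SDS at 23 °C. Final concentrations 500 μM DNA, 50 μM ligand, 20 mM SDS. Absorbance followed at 423 nm over 420–3600 s and expressed as fraction of reaction. Multiexponential nonlinear least-squares fit; mean of five runs.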

Nucleic Acid [2] = assay: Dissociation time constant (Tau 2) for dissociation of compound and calf thymus DNA complex; format: nucleic-acid assay; conditions: Bos taurus; how it was run: as §1
Nucleic Acid [3] = assay: Dissociation time constant (Tau 3) for dissociation of compound and calf thymus DNA complex; format: nucleic-acid assay; conditions: Bos taurus; how it was run: as §1

With `O=C(NCCN1CCOCC1)c1cccc2c(NCCCCCCNc3c4ccccc4nc4c(C(=O)NCCN5CCOCC5)cccc34)c3ccccc3nc12` the IC50 (CCRF-CEM) was 710 nM.

`CN(C)CCNC(=O)c1cccc2c(NCCCNCCCNc3c4ccccc4nc4c(C(=O)NCCN(C)C)cccc34)c3ccccc3nc12` was tested, and the IC50 (CCRF-CEM) was 50 nM, the Time constant (Nucleic Acid [1]) was 6 s and the Time constant (Nucleic Acid [2]) was 32 s. For the same molecule, the Time constant (Nucleic Acid [3]) was 130 s.

For `O=C(NCCN1CCOCC1)c1cccc2c(NCCCCNCCCNc3c4ccccc4nc4c(C(=O)NCCN5CCOCC5)cccc34)c3ccccc3nc12`, the IC50 (CCRF-CEM) was 75 nM.

`COc1cc(NS(C)(=O)=O)ccc1Nc1c2ccccc2nc2c(C(N)=O)cccc12` was tested, and the IC50 (CCRF-CEM) was 120 nM.

`CN(C)CCNC(=O)c1cccc2c(NCCCCNCCCNc3c4ccccc4nc4c(C(=O)NCCN(C)C)cccc34)c3ccccc3nc12` gave an IC50 (CCRF-CEM) of 250 nM.

Work on `CN(C)CCNC(=O)c1cccc2c(NCCCCCCNc3c4ccccc4nc4c(C(=O)NCCN(C)C)cccc34)c3ccccc3nc12` yielded an IC50 (CCRF-CEM) of 87 nM.

`O=C(NCCN1CCOCC1)c1cccc2c(NCCN3CCN(CCNc4c5ccccc5nc5c(C(=O)NCCN6CCOCC6)cccc45)CC3)c3ccccc3nc12` gave an IC50 (CCRF-CEM) of 290 nM.

`COC1C(O)CC(OC2CC(Oc3cc4cc5c(c(O)c4c(O)c3C)C(=O)[C@@H](OC3CC(OC4CC(OC6CC(C)(O)C(OC(C)=O)C(C)O6)C(O)C(C)O4)C(O)C(C)O3)[C@H]([C@H](OC)C(=O)[C@@H](O)[C@@H](C)O)C5)OC(C)C2OC(C)=O)OC1C` (stereo partly drawn) [CHROMOMYCIN] was tested, and the IC50 (CCRF-CEM) was 3.5 nM.

`CC[C@@]1(O)C(=O)OCc2c1cc1n(c2=O)Cc2cc3ccccc3nc2-1` [CAMPTOTHECIN] gave an IC50 (CCRF-CEM) of 5.3 nM.

With `O=C1c2c(O)ccc(O)c2C(=O)c2c(NCCNCCO)ccc(NCCNCCO)c21` [MITOXANTRONE] the IC50 (CCRF-CEM) was 3.6 nM.

For `Cc1c2oc3c(C)ccc(C(=O)N[C@@H]4C(=O)N[C@H](C(C)C)C(=O)N5CCC[C@H]5C(=O)N(C)CC(=O)N(C)[C@@H](C(C)C)C(=O)O[C@@H]4C)c3nc-2c(C(=O)N[C@@H]2C(=O)N[C@H](C(C)C)C(=O)N3CCC[C@H]3C(=O)N(C)CC(=O)N(C)[C@@H](C(C)C)C(=O)O[C@@H]2C)c(N)c1=O` [DACTINOMYCIN] (I: T[dV]P[Sar][NMeV] / II: T[dV]P[Sar][NMeV]; ester I:1-I:C, II:1-II:C; linker I:N-II:N via Actinocin(1to9)), the IC50 (CCRF-CEM) was 1.6 nM, the Time constant (Nucleic Acid [1]) was 19 s and the Time constant (Nucleic Acid [2]) was 68 s. The Time constant (Nucleic Acid [3]) was 790 s.

`COC(=O)[C@@H]1c2cc3c(c(O)c2[C@@H](O[C@@H]2O[C@@H](C)[C@H](OC)[C@@](C)(OC)[C@H]2OC)C[C@]1(C)O)C(=O)c1c(O)cc2c(c1C3=O)O[C@@H]1O[C@@]2(C)[C@H](O)[C@@H](N(C)C)[C@@H]1O` [NOGALAMYCIN] was tested, and the IC50 (CCRF-CEM) was 59 nM.

`CN(C)CCNC(=O)c1cccc2c(NCCCCCCCCNc3c4ccccc4nc4c(C(=O)NCCN(C)C)cccc34)c3ccccc3nc12` was tested, and the IC50 (CCRF-CEM) was 35 nM, the Time constant (Nucleic Acid [1]) was 5 s and the Time constant (Nucleic Acid [2]) was 17 s. The Time constant (Nucleic Acid [3]) was 53 s.

`O=C(NCCN1CCOCC1)c1cccc2c(NCCCNCCCNc3c4ccccc4nc4c(C(=O)NCCN5CCOCC5)cccc34)c3ccccc3nc12` showed an IC50 (CCRF-CEM) of 47 nM, a Time constant (Nucleic Acid [1]) of 5 s and a Time constant (Nucleic Acid [2]) of 30 s. It also gave a Time constant (Nucleic Acid [3]) of 88 s.

Work on `CN(C)CCNC(=O)c1cccc2c(NCCN3CCN(CCNc4c5ccccc5nc5c(C(=O)NCCN(C)C)cccc45)CC3)c3ccccc3nc12` yielded an IC50 (CCRF-CEM) of 63 nM, a Time constant (Nucleic Acid [1]) of 7 s and a Time constant (Nucleic Acid [2]) of 22 s. The Time constant (Nucleic Acid [3]) was 220 s.

With `CN(C)CCNC(=O)c1cccc2c(NCCNCCNCCNc3c4ccccc4nc4c(C(=O)NCCN(C)C)cccc34)c3ccccc3nc12` the IC50 (CCRF-CEM) was 590 nM, the Time constant (Nucleic Acid [1]) was 6 s and the Time constant (Nucleic Acid [2]) was 33 s. For the same molecule, the Time constant (Nucleic Acid [3]) was 180 s.

`O=C(NCCN1CCOCC1)c1cccc2c(NCCNCCNCCNc3c4ccccc4nc4c(C(=O)NCCN5CCOCC5)cccc34)c3ccccc3nc12` was tested, and the IC50 (CCRF-CEM) was 710 nM.

`COc1cc(NS(C)(=O)=O)ccc1Nc1c2ccccc2nc2ccccc12` [AMSACRINE] was tested, and the IC50 (CCRF-CEM) was 130 nM.

`O=C(NCCN1CCOCC1)c1cccc2c(NCCCCCCCCNc3c4ccccc4nc4c(C(=O)NCCN5CCOCC5)cccc34)c3ccccc3nc12` was tested, and the IC50 (CCRF-CEM) was 810 nM.

Work on `CS[C@H]1SC[C@H]2C(=O)N(C)[C@@H](C(C)C)C(=O)OC[C@@H](NC(=O)c3cnc4ccccc4n3)C(=O)N[C@@H](C)C(=O)N(C)[C@@H]1C(=O)N(C)[C@@H](C(C)C)C(=O)OC[C@@H](NC(=O)c1cnc3ccccc3n1)C(=O)N[C@@H](C)C(=O)N2C` [ECHINOMYCIN] yielded an IC50 (CCRF-CEM) of 0.5 nM.
